Results: ChEMBL document CHEMBL3397023, “Synthesis and evaluation of multi-functional NO-donor/insulin-secretagogue derivatives for the treatment of type II diabetes and its cardiovascular complications” (Bioorg Med Chem, 2015)
The source made the active and inactive calls. The calls are words filed in the database; no cut-off is given here.

How the values were obtained:
Aorta [1] = assay: Maximal vasorelaxant activity in Wistar rat endothelium-denuded aortic ring assessed as reduction of KCl-induced contraction at 30 uM relative to control; assay type: functional
How it was run: (§1)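 Rat aortic rings were pre-contracted with KCl 30 mM and exposed to cumulative test concentrations. Potency: pIC50, the negative log of the concentration halving KCl-induced tone. Efficacy: Emax, the maximal relaxation at the highest concentration tested. Both given as mean ± SEM.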

Aorta [2] = assay: Vasorelaxant activity in Wistar rat endothelium-denuded aortic ring assessed as reduction of KCl-induced contraction; assay type: functional, tissue-based; how it was run: as §1
Rattus norvegicus [3] = assay: Hypoglycemic activity in STZ-treated Wistar rat diabetic model at 50 mg/kg, ip after 10 mins treated with 1 g/kg, ip glucose; assay type: functional, organism-based; design: dose 50 mg/kg
How it was run: (§2)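 Male Wistar rats (250–300 g) made diabetic with streptozotocin 50 mg/kg ip (fasting glycemia 100–150 mg/dl at day 4), fasted 24 h, then dosed ip. Glucose 1 g/kg ip was given 10 min later. Blood glucose was read by tail puncture with a glucometer at 0, 15, 30, 45, 60, 90 and 120 min, and AUC was calculated. Vehicle normoglycemic rats served as reference.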

Rattus norvegicus [4] = assay: Cardio-protective anti-ischemic activity in STZ-treated Wistar rat heart assessed as reduction in ischemic area at 18.2 mg/kg, ip for 7 days followed by treatment hearts submitted to 30 mins ischemia measured after 120 mins of reperfusion; assay type: functional, organism-based; design: dose 18.2 mg/kg
How it was run: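 STZ-diabetic male Wistar rats (50 mg/kg ip; fasting glycemia 100–150 mg/dl) dosed ip daily for 7 days from day 11, with vehicle normoglycemic rats as reference. Langendorff hearts: 30 min equilibration, 30 min ischemia, 120 min reperfusion. Then 2 mm left-ventricle slices were stained with triphenyltetrazolium chloride, and damaged area was measured by planimetry as % of whole area. Mean ± SEM.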

Rattus norvegicus [5] = assay: Hypoglycemic activity in STZ-treated Wistar rat diabetic model at 75.8 mg/kg, ip after 10 mins treated with 1 g/kg, ip glucose; assay type: functional, organism-based; design: dose 75.8 mg/kg; how it was run: as §2
Rattus norvegicus [6] = assay: Cardio-protective anti-ischemic activity in STZ-treated Wistar rat heart assessed as recovery of functional parameter at 18.2 mg/kg, ip for 7 days followed by treatment hearts submitted to 30 mins ischemia measured after 120 mins of reperfusion; assay type: organism-based; design: dose 18.2 mg/kg
How it was run: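 Male Wistar rats (250–300 g) given streptozotocin 50 mg/kg ip; those with fasting glycemia 100–150 mg/dl at day 4 were used. From day 11, daily ip dosing for 7 days, with vehicle-treated normoglycemic rats as reference. Hearts were taken under heparin and pentobarbital, Langendorff-perfused, equilibrated 30 min, then 30 min ischemia and 120 min reperfusion. Read-out: RPP recovery %, mean ± SEM.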

SMILES	IC50 (Aorta [2]) [µM]	Emax at 30 µM (Aorta [1]) [%]	further results
CC(O[N+](=O)[O-])c1ccc(COC(=O)[C@@H](Cc2ccccc2)NC(=O)[C@H]2CC[C@H](C(C)C)CC2)cc1 (stereo partly specified)	23.4	58	
CC(C)[C@H]1CC[C@H](C(=O)N[C@H](Cc2ccccc2)C(=O)O)CC1			Activity (Rattus norvegicus [3]): Active
CC(C)[C@H]1CC[C@H](C(=O)N[C@H](Cc2ccccc2)C(=O)OCc2cccc(CO[N+](=O)[O-])c2)CC1		45	
CCOc1cc(CC(=O)N[C@@H](CC(C)C)c2ccccc2N2CCCCC2)ccc1C(=O)OCc1cccc(C(C)O[N+](=O)[O-])c1 (stereo partly specified)		26	

Now from value to molecule, other results behind:

IC50 (Aorta [2]) [µM]	SMILES	Emax at 30 µM (Aorta [1]) [%]	further results
13.2	CCOc1cc(CC(=O)N[C@@H](CC(C)C)c2ccccc2N2CCCCC2)ccc1C(=O)OCc1cccc(CO[N+](=O)[O-])c1	79	
5.01	CCOc1cc(CC(=O)N[C@@H](CC(C)C)c2ccccc2N2CCCCC2)ccc1C(=O)OCc1ccc(C(C)O[N+](=O)[O-])cc1 (stereo partly specified)	84	
8.13	CCOc1cc(CC(=O)N[C@@H](CC(C)C)c2ccccc2N2CCCCC2)ccc1C(=O)OCc1ccc(CO[N+](=O)[O-])cc1	94	
5.01	CC(C)[C@H]1CC[C@H](C(=O)N[C@H](Cc2ccccc2)C(=O)OCc2ccc(CO[N+](=O)[O-])cc2)CC1	93	Activity (Rattus norvegicus [4]): Active; Activity (Rattus norvegicus [5]): Active; Activity (Rattus norvegicus [6]): Active
